# In the library only some 3.8% were active in any assay of this set; here they are far more common.
# OX1R antag-1 – blocks the human orexin 1 receptor | O43613 | CHO/OX1R cells, Fluo-8 calcium fluorescence, orexin A | inhibition, % at 5 µM | hit rate 0.43% among 330,000 | AID 434989;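 active means inhibition above its plate's threshold, mean inhibition of all tested compounds on the plate plus 3 SD, cut at about 37% in these data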;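 further: 0% = orexin A challenge wells and 100% = SB-334867-A antagonist wells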
# CHO parental Ca – signal in parental CHO cells, OX1R antagonist counter-screen. hit rate 0.63% among 330,000. AID 463079. inhibition, % at 5.6 µM. parental CHO-K1, ATP-induced calcium, Fluo-8 fluorescence;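 active means inhibition above that plate's mean sample inhibition plus 3 SD, cut at about 26% in these data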;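 further: 0% = ATP-challenged DMSO wells and 100% = DMSO wells without ATP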
#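 Assay system: parental CHO cells; Read-out basis: percent inhibition of ATP-evoked calcium rise, normalized to controls; Benchmarks: ATP and no-ATP DMSO wells; Compound dosing: single nominal dose of 5.6 µM per compound; Signal: Fluo-8 calcium dye fluorescence; Also added: ATP as calcium-mobilizing challenge; Repeats: singlicate.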
# MPTP block – permeability transition pore inhibition. isolated mouse mitochondria, Ca2+ swelling absorbance, 30 min. inhibition, % at 10 µM. hit rate 1.4% among 360,000. AID 602449;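 active means inhibition of 50% or more, scaled per plate between neutral and stimulator controls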;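 further: 0% = DMSO wells given calcium and 100% = 1 mM EGTA wells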
# OX1R antag-2 – antagonists of human orexin 1 receptor (OX1R); inhibition, % at 6.6 µM; O43613; AID 485270; OX1R-expressing cells, FRET antagonist read-out; hit rate 1.8% among 330,000; in the data active means inhibition mostly above about 38%, no sharp cut-off; inactive means mostly below about 40%;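 further: 0% = agonist challenge alone and 100% = reference antagonist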
# GPR7 antagonist – human neuropeptides B/W receptor 1 antagonism | AID 1861 | inhibition, % at 4.4 µM | GPR7-expressing cells, fluorescence antagonist assay | hit rate 1.1% among 290,000; in the data active means inhibition above about 16%, passing the limit was not always enough;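 further: cells stimulated with the agonist NPW; 0% = agonist with vehicle and 100% = vehicle without agonist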
# Target sequence (P48145 whole entry, looked up): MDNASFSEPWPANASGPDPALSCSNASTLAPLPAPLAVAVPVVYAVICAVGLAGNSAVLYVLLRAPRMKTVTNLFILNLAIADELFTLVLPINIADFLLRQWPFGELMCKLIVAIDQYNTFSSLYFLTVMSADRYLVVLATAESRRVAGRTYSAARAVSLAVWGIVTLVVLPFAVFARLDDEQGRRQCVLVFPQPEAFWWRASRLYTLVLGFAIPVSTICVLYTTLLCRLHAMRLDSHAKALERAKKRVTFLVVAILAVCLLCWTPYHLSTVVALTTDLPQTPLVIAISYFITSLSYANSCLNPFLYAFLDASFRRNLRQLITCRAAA
# Rh123 counter – membrane potential counter-screen of mitochondrial pore inhibitors. shares compounds with MPTP block. isolated mitochondria, Rhodamine 123 fluorescence. inhibition, % at 10 µM. hit rate 78% among 5,000; in the data active means inhibition above about 22%;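 further: 0% = DMSO vehicle and 100% = positive control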
# MPTP swell DR – MPTP inhibition, dose response swelling confirmation. shares compounds with MPTP block. AID 651561. IC50, µM. isolated mitochondria swelling, absorbance. hit rate 58% among 780; in the data active means IC50 below about 20 µM
# MPTP counter DR – active in counter-screen for permeability transition pore inhibitors; shares compounds with MPTP block; isolated mitochondria counterscreen, fluorescence read-out; IC50, µM; hit rate 49% among 780; in the data active means IC50 below about 80 µM
# An asterisk follows results filed as active; i = inactive; x = not tested or not shown.
SMILES,OX1R antag-1,CHO parental Ca,MPTP block,OX1R antag-2,GPR7 antagonist,Rh123 counter,others
O=C(COc1c(F)c(F)c(C(F)(F)F)c(F)c1F)Nc1ccc(N2CCOCC2)c(Cl)c1,0,17,90*,-1,8,78*,
Cc1cc(C)n2nc(CNS(=O)(=O)c3ccc(CC(C)C)cc3)nc2n1,-19,-16,2,9,-7,x,
COc1ccc2c(c1)c(C(C)=O)c(C)n2CCc1ccccc1,-9,6,67*,20,-13,76*,
CC(C)(C)C(c1nc2ccccc2[nH]1)n1c(-c2cccc(S(C)(=O)=O)c2)nc2ccccc21 (configuration not stated),x,x,2,x,x,x,
Cc1c(OCC(=O)OC(C)(C)C)ccc2c3c(c(=O)oc12)CCC3,-15,-14,62*,21,11,56*,
CNc1nc(-c2ccc(OC)cc2)c(-c2ccc(OC)cc2)s1,-4,-6,3,15,-13,x,
CN1CCN(CCCN2c3ccccc3Sc3ccc(Cl)cc32)CC1,-6,23,92*,11,21,-19,
Cc1sc2ncnc(N3CCN(S(=O)(=O)c4ccccc4)CC3)c2c1C,-3,-20,94*,12,x,89*,
C[C@H]1CCC[C@@]2(O[C@H](CCO)C[C@@H](O)[C@@H]2O)O1,0,-8,0,5,x,x,
Clc1cccc(Cl)c1/C=C/c1nc2ccccc2[nH]1,-20,-26,95*,50*,-14,82*,
O=C(c1cc(S(=O)(=O)N2CCN(c3ccccc3)CC2)ccc1Cl)N1CCCC(C(F)(F)F)C1 (configuration not stated),17,-3,39,13,x,x,
CCCc1cc(=O)[nH]c(SCc2cc(Cl)ccc2OC(F)F)n1,-21,-21,71*,16,-7,55*,
Brc1ccc2ncnc(NCc3ccccc3)c2c1,28,13,59*,64,2,88*,
CN(C)CCCN(C(=O)c1cc2cc([N+](=O)[O-])ccc2s1)c1nc2cc3c(cc2s1)OCCO3,-26,-11,83*,18,x,-30,
CCOc1ccc(-n2nnnc2SCC(=O)Nc2cccc(O)c2)cc1,-9,12,1,20,-15,x,
COC(=O)c1cccc(NS(=O)(=O)c2ccc(OC)c(OC)c2)c1C,3,4,56*,20,5,21*,
Cc1cccc(NC(=O)NC(C)CCc2ccccc2)c1 (configuration not stated),-13,-14,64*,16,1,73*,
Cc1cc(C(=O)NCc2cc(F)cc3c2OCOC3)nn1C,-14,-14,0,0,-5,x,
S=C(Nc1cccc(Br)c1)c1ccccc1,-10,-8,53*,20,13,71*,
CC(C)c1cc(C(=O)NNC(=S)NCc2ccco2)c(O)c(C(C)C)c1,-4,-8,85*,49,3,83*,
S=C(Nc1cccc(Cl)c1)NC1CCCCC1,17,-1,99*,30,0,108*,
O=C(O)COc1ccc(C(=O)c2ccccc2)cc1,-7,-1,2,17,-9,x,
Cc1ccc(Cl)cc1NC(=O)Nc1cccs1,-6,6,87*,16,-5,86*,
CSCC[C@H](NC(=O)c1ccc(Cl)c([N+](=O)[O-])c1)c1nc2ccccc2[nH]1,-26,-10,59*,38,1,83*,
O=C(Nc1cccc2cccnc12)c1cccc2ccccc12,-27,-20,1,25,5,x,
SMILES,OX1R antag-1,CHO parental Ca,MPTP block,OX1R antag-2,GPR7 antagonist,Rh123 counter,others
O=C(COC(=O)CCNS(=O)(=O)c1cccc(C(F)(F)F)c1)NC(=O)NC1CCCCC1,-15,2,61*,5,12,-11,MPTP swell DR=18*;MPTP counter DR=23*
COc1cccc2cc(CC(=O)c3ccc(C)cc3C)c(=O)oc12,-2,-10,2,-5,-18,x,
CC1(C)C(=O)Nc2ccccc2N1C(=O)COC(=O)c1cccnc1,5,-9,0,-5,x,x,
O=C(Nc1ccc(Cl)c(Cl)c1)Nc1ccc(N2CCCC2)c(S(=O)(=O)Nc2ccccc2Cl)c1,13,-4,100*,30,5,49*,
CCOc1ccc(NS(=O)(=O)c2c(C)nc3sc(CC)nn3c2=O)cc1,-16,-5,1,3,-5,x,
CC(=O)Nc1ccc(Oc2nc(C(F)(F)F)nc3ccccc23)cc1,-20,-10,0,2,-12,x,
CCc1nnc(NS(=O)(=O)c2ccc(NC(=O)c3ccc([N+](=O)[O-])s3)cc2)s1,x,x,1,x,x,x,
CC1CCN(c2ccc(-c3ccc(NC(=O)C(F)(F)F)cc3)nn2)CC1,-4,2,0,36,1,x,
CCCCCCNCC(=O)N1CCC(Cc2ccccc2)CC1,-26,-29,86*,21,7,-3,MPTP swell DR=11*;MPTP counter DR=45*
Cc1ccc(C)c(N(CC(=O)NC2CCCC2)C(=O)CCCC(=O)Nc2ccccn2)c1,x,x,-3,x,4,x,
CCCCOc1ccc(C(=O)Nc2ccc(N3CCN(C)CC3)cc2)cc1,-5,-11,90*,23,-4,-8,MPTP swell DR=i;MPTP counter DR=>80
COc1ccc(C2CC(=O)c3sc(NC(C)=O)nc3C2)cc1 (configuration not stated),-9,1,-1,19,-7,x,
COc1ccc2c(c1)N(C[C@H](C)CN(C)C)c1ccccc1S2,x,x,67*,x,x,-16,MPTP swell DR=8.8*;MPTP counter DR=>80
S=C(Nc1cc(Cl)cc(Cl)c1)NC1CCN(Cc2ccccc2)CC1,x,x,54*,x,13,89*,
Cc1ccc(C(=O)Nc2ccc(Cc3ccncc3)cc2)cc1[N+](=O)[O-],4,19,99*,29,-4,64*,
CCOC(=O)C1=CCN(S(=O)(=O)c2ccccc2C)C1c1ccc(F)cc1 (configuration not stated),x,x,0,x,x,x,
Cc1cc(C)cc(NC(=O)Nc2ccc(-n3ccc(C(F)(F)F)n3)cc2)c1,54*,40*,87*,54*,9,83*,
COc1cccc(/C=C2/Sc3ccc(C(=O)NCCN4CCCCCC4)cc3NC2=O)c1,-6,-8,95*,-1,6,-7,
O=C(Nc1cc(S(=O)(=O)N2CCCCC2)ccc1Cl)c1ccccc1NS(=O)(=O)c1ccc(F)cc1,25,38,97*,36,-8,60*,
CCOC(=O)COc1ccc(C(=O)Nc2cccc(Cl)c2C)cc1,-25,-7,-1,6,4,x,
COC(=O)CS(=O)(=O)c1ccsc1C(=O)Nc1ccc(F)c(F)c1,-20,-12,-1,13,1,x,
O=C(NCCc1nc2ccccc2[nH]1)/C(=C/c1ccc2c(c1)OCO2)NC(=O)c1ccc(Cl)cc1Cl,-23,-27,1,22,-17,x,
Cc1nc2ccccc2c2oc(C(=O)NCc3ccc4c(c3)OCO4)cc12,-30,2,63*,24,-5,31*,
CC1CN(C(=S)NC(=O)c2ccco2)CC(C)O1 (configuration not stated),-10,-13,3,11,-11,x,
